ChEMBL document CHEMBL1147824, “Synthesis, biological activity, and DNA-damage profile of platinum-threading intercalator conjugates designed to target adenine” (J Med Chem, 2006)

Experiments:
HL-60 = test: Cytotoxicity against human HL60 cell line by MTS assay; format: functional, cell-based
How it was run: (§1)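 Cells kept at 37 °C in humidified 5% CO2/95% air and seeded at 700 cells/well (H460) or 27 500 cells/well (HL-60). Log-phase cells were exposed in triplicate to serial drug dilutions for 72 h; stocks in DMSO, PBS or DMF, final organic solvent under 0.1%. MTS/PMS added for 3 h, A490 read. IC50 from sigmoidal dose-response fit; mean of at least three experiments.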

NCI-H460 = test: Cytotoxicity against human H460 cell line by MTS assay; format: functional, cell-based; how it was run: as §1

SMILES | IC50 (HL-60) [µM] | IC50 (NCI-H460) [µM]
C/N=C(\S)N(C)CCNc1c2ccccc2nc2c(C(=O)NCCNC(=O)Nc3ccccc3)cccc12 | > 50 | 31.9
C/N=C(\S)N(C)CCNc1c2ccccc2nc2c(C(=O)NCCCCNC(=O)Nc3ccccc3)cccc12 | 0.39 | 3.1
CCNC(=O)NCCCCNC(=O)c1cccc2c(NCCN(C)/C(S)=N/C)c3ccccc3nc12 | > 100 | > 100
CNC(=S)N(C)CCNc1c2ccccc2nc2ccccc12 | 11.5 | 9.5
C/N=C(\S)N(C)CCNc1c2ccccc2nc2c(C(=O)NCCN(C)C)cccc12 | 1.4 | 2.2
C/N=C(\S)N(C)CCNc1c2ccccc2nc2c(C(=O)NCCOC(C)=O)cccc12 | 29.5 | 17.6
CCNC(=O)NCCNC(=O)c1cccc2c(NCCN(C)/C(S)=N/C)c3ccccc3nc12 | > 100 | > 100
C/N=C(\S)N(C)CCNc1c2ccccc2nc2c(C(=O)NCCO)cccc12 | 27.4 | 41.1
